Here are results for 20 compounds from ChEMBL document CHEMBL1811822, “P2-P1' macrocyclization of P2 phenylglycine based HCV NS3 protease inhibitors using ring-closing metathesis” (Bioorg Med Chem, 2011).

Target in the first assay: not listed separately
The assay can be described thus: Inhibition of HCV NS3 protease. Set-up: species or system Hepacivirus hominis.
Settings: not given
In short, it runs like this:
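Full-length NS3 protein (protease–helicase/NTPase domains) from HCV genotype 1a, wild-type, with a 16-residue NS4A activating-region peptide. Protease activity was read by FRET. Enzyme at 1 nM was incubated 10 min at 30 °C in 50 mM HEPES, pH 7.5. Ki values were derived and reported with standard deviation.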
By Ki is commonly meant a measure of affinity in units of concentration, obtained from inhibition or displacement. Read a low Ki as a stronger hold on the target. Compound `C=CCCCS(=O)(=O)NC(=O)[C@H](CCC)NC(=O)[C@@H](NC(=O)[C@@H](NC(=O)OC(C)(C)C)C(C)(C)C)c1ccc(Oc2cc(-c3ccccc3)nc3cc(OC)ccc23)c(C=C)c1` gave a Ki of 63 nM.

As for `C=CCCCS(=O)(=O)NC(=O)[C@H](CCC)NC(=O)[C@H](NC(=O)[C@@H](NC(=O)OC(C)(C)C)C(C)(C)C)c1ccc(Oc2cc(-c3ccccc3)nc3cc(OC)ccc23)c(C=C)c1`, the Ki was 48 nM.

Turning to `COc1ccc2c(O[C@@H]3C[C@H]4C(=O)N[C@]5(C(=O)O)C[C@H]5/C=C\CCCCC[C@H](NC(=O)OC5CCCC5)C(=O)N4C3)cc(-c3csc(NC(C)C)n3)nc2c1` [CILUPREVIR], the Ki came to 40 nM.

Target in a further assay: not listed separately
As to the kind of experiment: Inhibition of protease activity of full-length HCV genotype 1a NS3 protease by FRET assay.
Settings: not given
Compound `CCC[C@@H]1NC(=O)[C@@H](NC(=O)[C@@H](NC(=O)OC(C)(C)C)C(C)(C)C)c2ccc(Oc3cc(-c4ccccc4)nc4cc(OC)ccc34)c(c2)/C=C\CCS(=O)(=O)NC1=O` returned an inhibitory constant (Ki) of 137 nM.

`CCC[C@@H]1NC(=O)[C@@H](NC(=O)[C@@H](NC(=O)OC(C)(C)C)C(C)(C)C)c2ccc(Oc3cc(-c4ccccc4)nc4cc(OC)ccc34)c(c2)/C=C\CCCCS(=O)(=O)NC1=O` came in with an inhibition constant (Ki) of 320 nM.

Compound `CCC[C@@H]1NC(=O)[C@@H](NC(=O)[C@@H](NC(=O)OC(C)(C)C)C(C)(C)C)c2ccc(Oc3cc(-c4ccccc4)nc4cc(OC)ccc34)c(c2)/C=C/c2ccccc2S(=O)(=O)NC1=O` displayed a Ki of 150 nM.

For the compound `CCC[C@@H]1NC(=O)[C@@H](NC(=O)[C@@H](NC(=O)OC(C)(C)C)C(C)(C)C)c2ccc(Oc3cc(-c4ccccc4)nc4cc(OC)ccc34)c(c2)/C=C\c2ccccc2S(=O)(=O)NC1=O`, the Ki was 170 nM.

Consider `CCC[C@@H]1NC(=O)[C@H](NC(=O)[C@@H](NC(=O)OC(C)(C)C)C(C)(C)C)c2ccc(Oc3cc(-c4ccccc4)nc4cc(OC)ccc34)c(c2)/C=C\CC2(CC2)S(=O)(=O)NC1=O`, for which the affinity corresponds to a Ki of 870 nM.

Consider `CCC[C@@H]1NC(=O)[C@@H](NC(=O)[C@@H](NC(=O)OC(C)(C)C)C(C)(C)C)c2ccc(Oc3cc(-c4ccccc4)nc4cc(OC)ccc34)c(c2)C/C=C/CS(=O)(=O)NC1=O`, for which the Ki turned out to be 222 nM.

Compound `CCC[C@@H]1NC(=O)[C@@H](NC(=O)[C@@H](NC(=O)OC(C)(C)C)C(C)(C)C)c2ccc(Oc3cc(-c4ccccc4)nc4cc(OC)ccc34)c(c2)/C=C\Cc2ccccc2S(=O)(=O)NC1=O` came in with a Ki of 190 nM.

For the compound `CCC[C@@H]1NC(=O)[C@@H](NC(=O)[C@@H](NC(=O)OC(C)(C)C)C(C)(C)C)c2ccc(Oc3cc(-c4ccccc4)nc4cc(OC)ccc34)c(c2)/C=C\CC2(CC2)S(=O)(=O)NC1=O`, the affinity corresponds to a Ki of 110 nM.

`CCC[C@@H]1NC(=O)[C@H](NC(=O)[C@@H](NC(=O)OC(C)(C)C)C(C)(C)C)c2ccc(Oc3cc(-c4ccccc4)nc4cc(OC)ccc34)c(c2)/C=C/CCCCS(=O)(=O)NC1=O`: the Ki was 710 nM.

Consider `CCC[C@@H]1NC(=O)[C@@H](NC(=O)[C@@H](NC(=O)OC(C)(C)C)C(C)(C)C)c2ccc(Oc3cc(-c4ccccc4)nc4cc(OC)ccc34)c(c2)/C=C/CCCCS(=O)(=O)NC1=O`, for which the Ki was found to be 940 nM.

Compound `CCC[C@@H]1NC(=O)[C@H](NC(=O)[C@@H](NC(=O)OC(C)(C)C)C(C)(C)C)c2ccc(Oc3cc(-c4ccccc4)nc4cc(OC)ccc34)c(c2)/C=C\CCCS(=O)(=O)NC1=O` returned a Ki of 760 nM.

Compound `CCC[C@@H]1NC(=O)[C@@H](NC(=O)[C@@H](NC(=O)OC(C)(C)C)C(C)(C)C)c2ccc(Oc3cc(-c4ccccc4)nc4cc(OC)ccc34)c(c2)C/C=C/CCS(=O)(=O)NC1=O` (mixture of isomers) registered a Ki of 470 nM.

In turn, `CCC[C@@H]1NC(=O)[C@@H](NC(=O)[C@@H](NC(=O)OC(C)(C)C)C(C)(C)C)c2ccc(Oc3cc(-c4ccccc4)nc4cc(OC)ccc34)c(c2)CCCc2ccccc2S(=O)(=O)NC1=O` yielded a Ki of 250 nM.

Consider `CCC[C@@H]1NC(=O)[C@@H](NC(=O)[C@@H](NC(=O)OC(C)(C)C)C(C)(C)C)c2ccc(Oc3cc(-c4ccccc4)nc4cc(OC)ccc34)c(c2)CCCCCCS(=O)(=O)NC1=O`, for which the Ki came to 570 nM.

Regarding `CCC[C@@H]1NC(=O)[C@@H](NC(=O)[C@@H](NC(=O)OC(C)(C)C)C(C)(C)C)c2ccc(Oc3cc(-c4ccccc4)nc4cc(OC)ccc34)c(c2)/C=C\CCCS(=O)(=O)NC1=O`, the inhibition constant (Ki) is 390 nM.

`CCC[C@@H]1NC(=O)[C@@H](NC(=O)[C@@H](NC(=O)OC(C)(C)C)C(C)(C)C)c2ccc(Oc3cc(-c4ccccc4)nc4cc(OC)ccc34)c(c2)/C=C/CCCS(=O)(=O)NC1=O` registered a Ki of 240 nM.

Another assay relates to Hepatitis C virus. As to the kind of experiment: Antiviral activity against HCV 1b infected in human HuH7 cells assessed as inhibition of viral replication by luciferase assay. In kind it is functional, organism-based, Hepacivirus hominis. The note with it: genotype 1b, Huh-7.
What is called EC50 is the midpoint of the concentration-response curve. `CCC[C@@H]1NC(=O)[C@@H](NC(=O)[C@@H](NC(=O)OC(C)(C)C)C(C)(C)C)c2ccc(Oc3cc(-c4ccccc4)nc4cc(OC)ccc34)c(c2)/C=C/CCCS(=O)(=O)NC1=O`: the EC50 amounted to 6000 nM.

A further assay deals with Hepatitis C virus. The assay can be described thus: Antiviral activity against HCV. In kind it is functional, organism-based, Hepacivirus hominis.
Settings: not given
Regarding `CC(C)(C)OC(=O)N[C@H]1CCCCC/C=C\[C@@H]2C[C@@]2(C(=O)NS(=O)(=O)C2CC2)NC(=O)[C@@H]2C[C@@H](OC(=O)N3Cc4cccc(F)c4C3)CN2C1=O` [DANOPREVIR], a half-maximal effect (EC50) was put at 0.6 nM.

For `COc1ccc2c(O[C@@H]3C[C@H]4C(=O)N[C@]5(C(=O)O)C[C@H]5/C=C\CCCCC[C@H](NC(=O)OC5CCCC5)C(=O)N4C3)cc(-c3csc(NC(C)C)n3)nc2c1` [CILUPREVIR], it took 350 nM to reach a half-maximal effect (EC50).
